Key:
Format in all cases: ADME
Cytochrome P450 1B1 = molecular target: T1, Cytochrome P450 1B1 (Homo sapiens, UniProt Q16678); experiment: Inhibition of human recombinant CYP1B1 by spectrophotometry based 7-ethoxyresorufin O-deethylation enzyme assay
T1 sequence (Q16678 whole entry): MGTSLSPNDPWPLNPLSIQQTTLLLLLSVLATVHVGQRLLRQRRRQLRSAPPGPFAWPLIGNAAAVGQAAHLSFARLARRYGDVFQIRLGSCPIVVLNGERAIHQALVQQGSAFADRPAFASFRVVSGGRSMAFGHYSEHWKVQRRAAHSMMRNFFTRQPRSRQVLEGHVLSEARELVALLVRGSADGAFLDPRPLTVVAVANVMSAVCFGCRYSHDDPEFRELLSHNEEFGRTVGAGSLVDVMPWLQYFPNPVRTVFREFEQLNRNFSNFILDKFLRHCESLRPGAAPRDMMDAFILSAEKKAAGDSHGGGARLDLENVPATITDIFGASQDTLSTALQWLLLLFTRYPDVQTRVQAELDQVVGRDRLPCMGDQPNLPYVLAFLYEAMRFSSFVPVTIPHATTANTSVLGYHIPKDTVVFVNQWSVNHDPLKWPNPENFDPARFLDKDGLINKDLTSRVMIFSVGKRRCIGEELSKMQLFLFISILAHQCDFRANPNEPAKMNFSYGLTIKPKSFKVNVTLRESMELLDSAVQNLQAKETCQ
Method in brief: (§1)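 EROD assay: fresh DMSO solutions of test compound over various concentrations with 2 µM 7-ethoxyresorufin, 1.3 mM NADP+, 3.3 mM glucose-6-phosphate, 0.5 U/ml G6PDH, 3.3 mM MgCl2 in 100 mM potassium phosphate pH 7.4. Started with enzyme (1.25 pmol CYP1A1, or 5 pmol CYP1A2 or CYP1B1), 37 °C, 15 min. Resorufin fluorescence (ex 550/em 585) against resorufin standard. IC50 read graphically from % of control activity; three parallel experiments.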

CYP1A2 / CYP1A1 = experiment: Selectivity ratio, ratio of IC50 for human recombinant CYP1A2 to IC50 for human recombinant CYP1A1; conditions: recombinant CYP1A2 and recombinant CYP1A1, read-out: Ratio IC50
Cytochrome P450 1A1 = molecular target: T2, Cytochrome P450 1A1 (Homo sapiens, UniProt P04798); experiment: Inhibition of human recombinant CYP1A1 by spectrophotometry based 7-ethoxyresorufin O-deethylation enzyme assay; method in brief: as §1
T2 sequence (P04798 whole entry): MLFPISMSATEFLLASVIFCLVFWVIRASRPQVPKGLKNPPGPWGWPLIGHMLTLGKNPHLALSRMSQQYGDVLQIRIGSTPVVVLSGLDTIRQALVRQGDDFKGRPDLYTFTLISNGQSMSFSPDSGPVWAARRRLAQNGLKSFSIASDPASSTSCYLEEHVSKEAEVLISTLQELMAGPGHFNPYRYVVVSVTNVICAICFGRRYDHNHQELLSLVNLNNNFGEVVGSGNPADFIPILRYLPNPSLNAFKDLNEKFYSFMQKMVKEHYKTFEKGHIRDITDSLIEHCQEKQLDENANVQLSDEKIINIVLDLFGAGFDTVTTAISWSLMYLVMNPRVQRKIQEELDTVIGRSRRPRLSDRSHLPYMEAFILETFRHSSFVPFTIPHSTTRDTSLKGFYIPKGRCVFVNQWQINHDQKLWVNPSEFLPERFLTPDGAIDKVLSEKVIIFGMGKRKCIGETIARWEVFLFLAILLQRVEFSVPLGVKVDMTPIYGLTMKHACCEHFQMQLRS

Cytochrome P450 1A2 [1] = molecular target: T3, Cytochrome P450 1A2 (Homo sapiens, UniProt P05177); experiment: Inhibition of human recombinant CYP1A2 by spectrophotometry based 7-ethoxyresorufin O-deethylation enzyme assay; method in brief: as §1
T3 sequence (P05177 whole entry): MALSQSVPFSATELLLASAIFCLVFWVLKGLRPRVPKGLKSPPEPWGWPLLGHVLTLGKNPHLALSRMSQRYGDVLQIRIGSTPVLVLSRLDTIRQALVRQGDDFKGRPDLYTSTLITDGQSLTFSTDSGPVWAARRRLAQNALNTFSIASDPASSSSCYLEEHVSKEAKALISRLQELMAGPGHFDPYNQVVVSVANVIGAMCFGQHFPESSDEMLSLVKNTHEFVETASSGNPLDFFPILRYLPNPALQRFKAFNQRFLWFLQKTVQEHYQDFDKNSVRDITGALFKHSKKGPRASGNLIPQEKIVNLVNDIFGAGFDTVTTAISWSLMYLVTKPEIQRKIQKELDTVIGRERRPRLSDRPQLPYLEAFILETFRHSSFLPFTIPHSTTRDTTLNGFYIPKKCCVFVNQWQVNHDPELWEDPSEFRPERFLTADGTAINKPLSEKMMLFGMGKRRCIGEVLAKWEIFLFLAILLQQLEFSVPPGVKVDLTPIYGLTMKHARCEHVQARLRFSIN

Cytochrome P450 1A2 [2] = molecular target: T3, Cytochrome P450 1A2; experiment: Activity of human recombinant CYP1A2 assessed as NADPH oxidation level per pmol of CYP1A2 level at 10 uM by spectrophotometry; conditions: recombinant enzyme
Method in brief: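 NADPH oxidation by human recombinant CYP1A2 (5 pmol/ml) in Tris buffer pH 7.4 with stilbene at 1–50 µM. Reaction started with 0.2 mM NADPH, 37 °C, 3 min. Absorbance at 340 nm read every 15 s; NADPH oxidized calculated with extinction coefficient 6.22 mM-1 cm-1.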

CYP1A2 / CYP1B1 = experiment: Selectivity ratio, ratio of IC50 for human recombinant CYP1A2 to IC50 for human recombinant CYP1B1; conditions: recombinant CYP1A2 and recombinant CYP1B1, read-out: Ratio IC50

| Structure (SMILES) | IC50 (Cytochrome P450 1B1) [nM] | selectivity ratio (CYP1A2 / CYP1A1) | IC50 (Cytochrome P450 1A1) [nM] | IC50 (Cytochrome P450 1A2 [1]) [µM] | Activity (Cytochrome P450 1A2 [2]) [µM/min] | selectivity ratio (CYP1A2 / CYP1B1) |
| --- | --- | --- | --- | --- | --- | --- |
| COc1cc(/C=C/c2ccc(SC)cc2)cc(OC)c1 | 1500 | 3.6 | 1400 | 5 | < 0.3 | 3.3 |
| CSc1ccc(/C=C/c2ccccc2Cl)cc1 | 300 | 14.5 | 1000 | 14.5 |  | 48.3 |
| COc1cccc(/C=C/c2ccc(SC)cc2)c1 | 500 | 10.5 | 1100 | 11.5 | < 0.3 | 23 |
| COc1cccc(/C=C/c2ccc(SC)cc2)c1OC | 1100 | 12.2 | 1800 | 22 | < 0.3 | 20 |
| COc1cc(/C=C/c2ccc(SC)cc2)cc(OC)c1OC | 2600 | 1.9 | 3600 | 7 | 2.22 | 2.7 |
| COc1ccc(OC)c(/C=C/c2ccc(SC)cc2)c1 | 1100 | 10.4 | 3800 | 39.5 | < 0.3 | 35.9 |
| COc1ccccc1/C=C/c1ccc(SC)cc1 | 300 | 7.5 | 1000 | 7.5 | < 0.3 | 25 |
| COc1cc(OC)c(OC)cc1/C=C/c1ccc(SC)cc1 | 900 | 18.7 | 800 | 15 | 2.91 | 16.7 |
| COc1cc(OC)c(/C=C/c2ccc(SC)cc2)c(OC)c1 | 500 | 16.3 | 400 | 6.5 | < 0.3 | 17 |
| COc1ccc(/C=C/c2ccc(SC)cc2)cc1 | 5500 | 0.8 | 28000 | 23 | < 0.3 | 4.2 |
| COc1ccc(/C=C/c2ccc(SC)cc2)c(OC)c1 | 2000 | 3.4 | 2400 | 8.1 | < 0.3 | 4.1 |
| COc1ccc(/C=C/c2ccc(SC)cc2)c(OC)c1OC | 1000 | > 55.5 | 900 | > 50 | < 0.6 | > 50 |
